Measurements as given in ChEMBL document CHEMBL3259717, “Synthetic calanolides with bactericidal activity against replicating and nonreplicating Mycobacterium tuberculosis” (J Med Chem, 2014).
Converted amounts (≈) assume the structure as drawn.

Columns and labels:
[1] = test system: Mycobacterium tuberculosis; assay: Antibacterial activity against replicating form of Mycobacterium tuberculosis MC2 6220 assessed as growth inhibition after 7 days by high-throughput screening assay; assay type: functional; details: MC2 6220, 168 h
Procedure, shortened: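 Attenuated Mtb mc26220 ΔpanCDΔlysA in 7H9 with glycerol, tyloxapol, OADC, casein amino acids, 240 μg/mL L-lysine, 24 μg/mL pantothenate. Mid-log cells diluted to OD580 0.01 in 384-well plates, compound in DMSO, 7 days at 37 °C, 20% O2, 5% CO2. OD580 read; MIC90 = 90% growth inhibition vs DMSO.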

[2] = Cytotoxicity against human HepG2 cells assessed as decrease in ATP signal after 2 days by CellTiter-Glo assay; assay type: cell-based; details: read-out: LD50
Procedure, shortened: (§1)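 HepG2 in DMEM with 10% FBS, pyruvate, glutamine, HEPES and nonessential amino acids, seeded 3000 cells/well in 384-well plates. Compound for 2 days at 1% final DMSO. ATP read by CellTiter-Glo luminescence. LD50 = 50% drop in ATP signal vs DMSO. SI = LD50/MIC90 against replicating Mtb.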

[3] = test system: Mycobacterium tuberculosis; assay: Antibacterial activity against non-replicating form of Mycobacterium tuberculosis MC2 6220 assessed as growth inhibition after 3 days by high-throughput screening assay; assay type: functional; details: MC2 6220, 72 h
Procedure, shortened: (§2)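 Log-phase mc26220 washed in PBS/tyloxapol, resuspended in Sauton's-based NR medium (butyrate, 0.5 mM NaNO2, pH 5.0) at OD580 0.1. Compound exposure 3 days at 37 °C, 1% O2, 5% CO2. Then R medium added (5-fold dilution), 7 days outgrowth at 20% O2. OD580 read; MIC90 = 90% inhibition vs DMSO.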

[4] = Selectivity index, ratio of LD50 for human HepG2 cells to MIC90 for replicating form of Mycobacterium tuberculosis mc'2 6220; assay type: toxicity, cell-based; details: read-out: Selectivity Index; procedure, shortened: as §1
[5] = test system: Mycobacterium tuberculosis; assay: Antibacterial activity against non-replicating form of Mycobacterium tuberculosis MC2 6220 assessed as growth inhibition after 7 days by high-throughput screening assay; assay type: functional; details: MC2 6220, 168 h; procedure, shortened: as §2
[6] = Selectivity index, ratio of LD50 for human HepG2 cells to MIC90 for replicating form of Mycobacterium tuberculosis H37Rv; assay type: toxicity, cell-based; details: read-out: Selectivity Index; procedure, shortened: as §1
[7] = test system: Mycobacterium tuberculosis; assay: Antibacterial activity against replicating form of wild type Mycobacterium tuberculosis H37Rv assessed as growth inhibition after 7 days by high-throughput screening assay; assay type: functional; details: 168 h
Procedure, shortened: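 Wild-type H37Rv in 7H9 with glycerol, tyloxapol, ADN, in 96-well plates. Set up as the 384-well screen: OD580 0.01 start, compound in DMSO, 7 days at 37 °C, 20% O2, 5% CO2. OD580 read; MIC90 = 90% growth inhibition vs DMSO control.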

[8] = test system: Mycobacterium tuberculosis; assay: Antibacterial activity against non-replicating form of wild type Mycobacterium tuberculosis H37Rv assessed as growth inhibition after 3 days by high-throughput screening assay; assay type: functional; details: 72 h
[9] = test system: Mycobacterium tuberculosis; assay: Bactericidal activity against wild type Mycobacterium tuberculosis H37Rv infected in IFN-gamma-stimulated primary human monocyte-derived macrophages assessed as reduction of log10CFU incubated for 7 days followed by compound washout measured after 3 weeks; assay type: functional
Procedure, shortened: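 Monocytes from healthy donors isolated by CD14 selection. Differentiated 2 weeks in 40% human plasma with 0.5 ng/mL GM-CSF and TNF-alpha, 10% O2. Then 5 ng/mL IFN-gamma overnight, infected with wild-type Mtb at MOI 0.1. Compound added at 24 h, 1% DMSO final, 7 days. Viability inspected visually; lysed in 0.55% Triton-X and plated on 7H11/OADC for CFU.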

[10] = Genotoxicity in mouse lymphoma cells; assay type: toxicity, cell-based
[11] = test system: Mycobacterium tuberculosis; assay: Antimycobacterial activity against replicating form of Mycobacterium tuberculosis infected in African green monkey Vero cells assessed as growth inhibition; assay type: functional
[12] = Cytotoxicity against African green monkey Vero cells; assay type: cell-based; details: chlorocebus sabaeus, read-out: LD50 (the source's name)
[13] = Selectivity index, ratio of LD50 for African green monkey Vero cells to MIC for replicating form of Mycobacterium tuberculosis infected in African green monkey Vero cells; assay type: toxicity, cell-based; details: read-out: Selectivity Index

With O=[N+]([O-])c1cc2ccccc2o1 the MIC90 [1] was 0.2 µg/mL (≈ 1.23 µM), the CC50 at 48 h [2] was 3 µg/mL (≈ 18.4 µM) and the MIC90 [3] was over 100 µg/mL. The selectivity ratio [4] was 16.

CCCc1cc(=O)oc2cc(N(C)C)c3c(c12)OC(C)(C)C=C3 showed an MIC90 [1] of over 16 µg/mL, a CC50 at 48 h [2] of over 16 µg/mL and an MIC90 [3] of over 16 µg/mL. It also gave an MIC90 [5] of 2 µg/mL (≈ 6.38 µM).

For O=c1oc2c3c(cc(OCCN4CCOCC4)c2c2c1CCCC2)O[C@H]([N+](=O)[O-])[C@H]3O (racemic), the MIC90 [1] was under 1 µg/mL, the CC50 at 48 h [2] was 0.4 µg/mL (≈ 0.925 µM) and the MIC90 [3] was under 1 µg/mL. For the same compound, the selectivity ratio [4] was over 0.3.

Compound CCCc1cc(=O)oc2cc(N3CCN(C(=O)Nc4ccc(C(F)(F)F)cc4)CC3)c3c(c12)OC(C)(C)C=C3 has an MIC90 [1] of over 27 µg/mL, a CC50 at 48 h [2] of over 27 µg/mL and an MIC90 [3] of over 27 µg/mL.

In the case of CCCc1cc(=O)oc2cc(C#Cc3ccc(F)cc3)c3c(c12)OC(C)(C)C=C3, the MIC90 [1] is reported as over 19 µg/mL, the CC50 at 48 h [2] is reported as over 19 µg/mL and the MIC90 [3] is reported as over 19 µg/mL.

Work on CCCc1cc(=O)oc2cc(C#CCO)c3c(c12)OC(C)(C)C=C3 yielded an MIC90 [1] of over 16 µg/mL, a CC50 at 48 h [2] of over 16 µg/mL and an MIC90 [3] of over 16 µg/mL.

Work on CCCc1cc(=O)oc2c1c(OCCN1CCOCC1)cc1[nH]c([N+](=O)[O-])cc12 yielded an MIC90 [1] of over 50 µg/mL, a CC50 at 48 h [2] of 25 µg/mL (≈ 62.3 µM) and an MIC90 [3] of over 50 µg/mL. It also gave a selectivity ratio [4] of under 0.5.

With CC1(C)C=Cc2c(c3c(CN4CCSCC4)cc(=O)oc3c3cc([N+](=O)[O-])oc23)O1 the MIC90 [1] was under 0.3 µg/mL, the CC50 at 48 h [2] was 1 µg/mL (≈ 2.33 µM) and the MIC90 [3] was under 0.3 µg/mL. For the same compound, the selectivity ratio [4] was over 5.

Work on CCCc1cc(=O)oc2c3c(cc(OCCO)c12)O[C@H]([N+](=O)[O-])[C@H]3O (racemic) yielded an MIC90 [1] of under 1 µg/mL, a CC50 at 48 h [2] of under 1 µg/mL and an MIC90 [3] of under 1 µg/mL.

Work on CC1(C)CCc2c3c(c4oc(=O)c5c(c4c2O1)CCCC5)[C@H](O)[C@@H]([N+](=O)[O-])O3 yielded an MIC90 [1] of 0.4 µg/mL (≈ 1.03 µM), a CC50 at 48 h [2] of 25 µg/mL (≈ 64.5 µM) and an MIC90 [3] of 0.8 µg/mL (≈ 2.07 µM). It also gave a selectivity ratio [4] of 64.

For CCCc1cc(=O)oc2c1c(OCCN1CCOCC1)cc1oc([N+](=O)[O-])cc12, the selectivity ratio [6] was 125, the MIC90 [7] was 0.08 µg/mL (≈ 0.199 µM) and the MIC90 [8] was 0.2 µg/mL (≈ 0.497 µM). For the same compound, the CC50 at 48 h [2] was 10 µg/mL (≈ 24.9 µM), the log10cfu [9] was 1 and the Activity [10] was “Non-toxic”.

CCCc1cc(=O)oc2c3c(cc(OCCN4CCOCC4)c12)O[C@H]([N+](=O)[O-])[C@H]3O showed a selectivity ratio [6] of 20, an MIC90 [7] of 0.08 µg/mL (≈ 0.19 µM) and an MIC90 [8] of 0.08 µg/mL (≈ 0.19 µM). It also gave a CC50 at 48 h [2] of 2 µg/mL (≈ 4.76 µM).

In the case of CCCc1cc(=O)oc2cc(N3CCNCC3)c3c(c12)OC(C)(C)C=C3.O=C(O)C(F)(F)F, the MIC90 [1] is reported as 23 µg/mL, the CC50 at 48 h [2] is reported as 12 µg/mL and the MIC90 [3] is reported as over 23 µg/mL. For the same compound, the selectivity ratio [4] was 0.5.

With CCCc1cc(=O)oc2c1c1c(c3oc([N+](=O)[O-])cc32)C=CC(c2ccccc2)O1 (stereo not given) the MIC90 [1] was 20 µg/mL (≈ 49.6 µM), the CC50 at 48 h [2] was 3 µg/mL (≈ 7.44 µM) and the MIC90 [3] was 6 µg/mL (≈ 14.9 µM). The selectivity ratio [4] was 0.1.

For CCCc1cc(=O)oc2cc(N3CCN(C(=O)Nc4ccc(F)cc4)CC3)c3c(c12)OC(C)(C)C=C3, the MIC90 [1] was over 25 µg/mL, the CC50 at 48 h [2] was over 25 µg/mL and the MIC90 [3] was over 25 µg/mL.

Work on CCCc1cc(=O)oc2c1c(OCCN1CCCC1)cc1oc([N+](=O)[O-])cc12 yielded an MIC90 [1] of under 0.2 µg/mL, a CC50 at 48 h [2] of 1 µg/mL (≈ 2.59 µM) and an MIC90 [3] of under 0.2 µg/mL. It also gave a selectivity ratio [4] of over 5.

For O=C(OCCOc1cc2c(c3oc(=O)c4c(c13)CCCC4)[C@H](O)[C@@H]([N+](=O)[O-])O2)c1cnccn1 (racemic), the MIC90 [1] was under 1 µg/mL, the CC50 at 48 h [2] was 0.4 µg/mL (≈ 0.852 µM) and the MIC90 [3] was under 1 µg/mL. For the same compound, the selectivity ratio [4] was over 0.3.

For CCCc1cc(=O)oc2cc(OCCN3CCCC3)c3c(c12)OC(C)(C)C=C3, the MIC90 [1] was 19 µg/mL (≈ 49.5 µM), the CC50 at 48 h [2] was 19 µg/mL (≈ 49.5 µM) and the MIC90 [3] was over 19 µg/mL. It also gave a selectivity ratio [4] of 1.

Compound CCCc1cc(=O)oc2cc(C#Cc3ccc(C)cc3)c3c(c12)OC(C)(C)C=C3 has an MIC90 [1] of over 19 µg/mL, a CC50 at 48 h [2] of over 19 µg/mL and an MIC90 [3] of over 19 µg/mL.

In the case of CCCc1cc(=O)oc2c3c(c4c(c12)OC(C)(C)C=C4)O[C@H](C)[C@@H](C)[C@@H]3O [CALANOLIDE A], the MIC [11] is reported as 3.1 µg/mL (≈ 8.37 µM), the CC50 [12] is reported as 7.6 µg/mL (≈ 20.5 µM) and the selectivity ratio [13] is reported as 2.4.
